Hits are enriched below; roughly 2.3% of the tested compounds scored in any of these assays.
HSP90 refold inh = HSP90 refolding inhibition in rabbit reticulocyte lysate. inhibition, % at 5.6 µM. hit rate 0.91% among 290,000. AID 1789. luciferase refolding luminescence, 3 h;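 active = inhibition above the screen-wide mean plus 3 SD, computed separately per campaign, cut at about 16% in these data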;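 also: inhibitors lower the luminescence because luciferase stays unfolded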
STAT1 blocker = STAT1 signaling inhibition; NIH 3T3 STAT1-luciferase reporter, IFN-gamma, luminescence; inhibition, % at 5.5 µM; hit rate 0.35% among 200,000; AID 920;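 active = inhibition above a set limit, the mean inhibition across all tested compounds plus 3 SD, cut at about 34% in these data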
PPC-1+TRAIL kill = compounds killing PPC-1 cancer cells with TRAIL present (potentiator screen, no TRAIL-free arm); PPC-1 cells + TRAIL, ATPLite viability luminescence; cell killing (% activity), % at 4 µM or 5 µM; hit rate 0.41% among 220,000; AID 1443;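 active = cell killing above 50% in the first pass at 4 µM, then a duplicate retest at 5 µM averaging 50% or more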
STAT3 inh-1 = inhibitors of IL-6 induced STAT3 signaling; U3A cells, IL-6 STAT3-luciferase reporter, luminescence; host cell line lacks STAT1; inhibition, % at 5.5 µM; hit rate 0.89% among 190,000;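 active = inhibition above the mean inhibition across all screened compounds plus 3 SD, cut at about 44% in these data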
STAT3 act = increases IL-6 driven STAT3 reporter signal; activation (% of control), % at 5.6 µM; hit rate 0.91% among 190,000; U3A cells, IL-6 STAT3-luciferase reporter, luminescence; 100% = signal with IL-6 EC80 alone;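 active = activation above the screen-wide mean of compound activation plus 3 SD, cut at about 130% in these data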
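Assay system – human STAT1-deficient U3A cells with stable STAT3-luciferase reporter · Also added – IL-6 (33 ng/mL) · Schedule – compound 1 h, then IL-6 6 h at 37 °C · Technique – reporter luminescence signal · Evaluation – % activation versus median of IL-6-stimulated wells · Benchmarks – IL-6-only wells as 100% reference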
TRAIL sens C8 = sensitizes caspase-8 expressing cells to TRAIL; NB7+C8 cells + TRAIL, ATPlite viability luminescence; inhibition (viability loss, TRAIL sensitization), % at 10 µM; hit rate 1% among 360,000; AID 624354;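 active = compounds causing at least 50% loss of cell viability in the single-dose screen, relative to plate controls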
STAT3 inh-2 = STAT3 inhibition, confirmation assay. shares compounds with STAT3 inh-1. U3A cells, IL-6 STAT3 luciferase reporter, luminescence; cell line lacks STAT1. inhibition, % at 5.7 µM. hit rate 45% among 1,200. AID 1265;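 active = inhibition above the hit cutoff computed for the primary STAT3 screen, cut at about 44% in these data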
NFkB inh STAT3ct = counter-screen for STAT3 inhibitors: NF-kappaB inhibition; shares compounds with STAT3 inh-1; HEK293T NF-kB luciferase reporter, TNF-alpha induced; inhibition, % at 5.7 µM; hit rate 36% among 1,200;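 active = inhibition above the mean of solvent-only control wells plus 3 SD, cutoff set per campaign, cut at about 13% in these data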
STAT1 inh STAT3c = STAT1 inhibition in STAT3 inhibitor counter-screen; inhibition, % at 5.7 µM; shares compounds with STAT3 inh-1; AID 1317; NIH 3T3 STAT1-luciferase reporter, IFN-gamma induced, luminescence; hit rate 27% among 1,200;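 active = inhibition above the mean plus 3 SD of solvent-only control wells, limit set per screening run, cut at about 16% in these data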
Numbers stand for hits; – = inactive; · = no result shown; ! = a repeat was not active.

SMILES	HSP90 refold inh	STAT1 blocker	PPC-1+TRAIL kill	STAT3 inh-1	STAT3 act	TRAIL sens C8	STAT3 inh-2	NFkB inh STAT3ct	STAT1 inh STAT3c
COc1cccc(CN(C)C(=O)c2cc(COc3ccc4ncccc4c3)on2)c1	–	34.8	–	74.0	–	–	63.9	18.0	18.8
CCOC(=O)[C@H](O)[C@@H](O)c1cccc([C@H](O)[C@@H](O)C(=O)OCC)c1	–	·	·	·	·	–	·	·	·
CCC(=O)Oc1ccc(-c2nc(-c3cccnc3)no2)cc1	–	–	–	46	–	–	–	–	–
COc1ccc2[nH]c3c(c2c1)CCN1C(=O)N([C@@H](C)C(=O)NC2CC2)C(=O)[C@]31C	–	·	·	·	·	–	·	·	·
CCOc1ccc(CC(=O)N/N=C/c2cccnc2)cc1	–	·	–	·	·	–	·	·	·
COc1cc(/C=N/Nc2snc(SC)c2C#N)cc(OC)c1OC	–	–	–	59	–	–	–	–	–
Cc1cc(C(F)(F)F)c(C#N)c(N2CCOCC2)n1	–	–	–	–	–	–	·	·	·
CN(c1ccc(C(=O)N2CCN(Cc3ccc4c(c3)OCO4)CC2)cc1)S(=O)(=O)c1ccccc1	–	–	–	48.8	–	–	–	–	–
Cn1cccc1/C=C1\Cc2ccccc2C1=O	–	–	–	–	–	–	·	·	·
CC(C)(C#N)Cc1cc(CC(C)(C)C#N)cc(C(C)(C)C)c1	–	·	·	·	·	–	·	·	·
CCC(C)N(C(=O)Cn1c(Cl)nc2c1c(=O)n(C)c(=O)n2C)C1CCS(=O)(=O)C1 (stereo not given)	–	·	·	·	·	–	·	·	·
O=S(=O)(Nc1nc2ccccc2nc1N1CCN(c2ccccn2)CC1)c1ccc(Cl)cc1	–	–	–	–	–	–	·	·	·
Cc1ccc(C)c(N2CCN(C(=O)Nc3ccc4c(c3)N(C)C(=O)CS4)CC2)c1	–	–	–	45	–	–	–	15	20
COc1ccc(OCC(=O)Nc2cc(-c3nn(C)c(=O)c4ccccc34)ccc2OC)cc1	–	–	–	50.8	–	–	47.5	22.1	25.3
O=C(Nc1ncc2c(n1)-c1ccccc1CC2)C1CC1	–	–	–	45.0	–	–	–	–	–
CC(=Nc1ccc(C)cc1)c1sc2ccccc2c1O	–	–	–	56	–	62	–	–	–
Cc1nc2nc(-c3ccc(Cl)cc3)cn2nc1C	–	–	–	66.0	–	–	–	–	–
CC(=O)Nc1cccc(-c2ccnc3c2CC(C(=O)Nc2cccc(NS(C)(=O)=O)c2)O3)c1 (stereo not given)	·	·	·	·	·	–	·	·	·
O=C(Nc1ccc(-c2nc3ccccc3s2)cc1)c1cc(-n2cnnc2)ccc1Cl	–	–	–	62	–	–	–	–	–
CCOc1ccc(-c2nnc(-c3cccs3)o2)cc1	–	–	–	78.6	–	–	–	–	–
CCn1c(SCC(=O)NCc2ccco2)nnc1-c1cccs1	–	–	–	–	–	–	·	·	·
CC(=O)n1cc(C2CC(=O)OC3=C2CC(=O)C(C)(C)C3)c2ccccc21 (stereo not given)	·	·	·	·	·	–	·	·	·
COC(=O)c1cc(OC)c(OC)cc1NC(=S)N1CCCCC1	–	–	–	–	–	–	·	·	·
COc1ccc2nc(NC(=O)Nc3cccc4ccccc34)sc2c1	–	–	–	–	–	–	·	·	·
COc1ccc2ccc3c(c2c1)N=CC1(O3)N(C)c2ccccc2C1(C)C (stereo not given)	–	–	–	–	–	–	·	·	·
SMILES	HSP90 refold inh	STAT1 blocker	PPC-1+TRAIL kill	STAT3 inh-1	STAT3 act	TRAIL sens C8	STAT3 inh-2	NFkB inh STAT3ct	STAT1 inh STAT3c
CC(=O)c1c(C)[nH]c(C(=O)COc2cc(C)ccc2C(C)C)c1C	–	–	–	68	–	–	73	21	22
Fc1cccc(Nc2c3c(nc4ccccc24)CCC3)c1	–	·	·	·	·	–	·	·	·
COc1ccc(CNC(=O)C2CCN(S(=O)(=O)c3ccc4c(c3)NC(=O)CO4)CC2)cc1	–	·	·	·	·	–	·	·	·
O=C(N/N=C/c1ccco1)C1CC1c1ccccc1 (stereo not given)	–	–	–	–	–	–	·	·	·
COc1ccccc1CNC(=O)COC(=O)Cc1c[nH]c2ccccc12	·	·	·	·	·	–	·	·	·
Cc1ccc2sc(N(CCCN(C)C)C(=O)c3ccc(S(=O)(=O)N(C)C)cc3)nc2c1C	–	–	–	–	–	–	·	·	·
Cc1nn2cc(-c3ccc(Cl)cc3)nc2s1	–	–	–	52.5	–	–	–	–	–
COc1ccc(NC(=O)CNC(=O)c2nn(-c3ccc(OC)c(Cl)c3)c(=O)c3ccccc23)c(OC)c1	–	·	·	·	·	–	·	·	·
O=C(Nc1ccc(N2CCN(C(=O)c3ccc(Cl)cc3)CC2)cc1)c1cc2ccccc2o1	–	–	–	70	–	–	65	19	–
C=CCn1c(C)cc(C2=NNC(=NC(C)(C)C)SC2)c1C	–	–	–	57.6	–	70.3	45.5	28.0	–
COc1ccc(N=c2scc(-c3ccc(OC)cc3)n2CCO)cc1	–	–	–	52	–	–	–	–	–
OC(Cn1cncn1)c1ccc(Cl)cc1 (stereo not given)	–	–	–	–	–	–	·	·	·
Cc1ccc(S(=O)(=O)N(C)c2ccc(C(=O)N3CCN(Cc4ccc5c(c4)OCO5)CC3)cc2)cc1	–	–	–	54.0	–	–	45.5	–	–
Cc1cc(C)n2ncc(C(=O)NCc3cccnc3)c2n1	–	–	–	–	–	–	·	·	·
COc1ccc(Br)cc1/C(C)=N/NC1=NCCN1	–	–	–	54	–	–	47	–	–
C=C(C)C1CC=C(C)/C(=N/NC(=O)CNc2ccc(C)cc2C)C1 (stereo not given)	–	–	–	–	–	–	·	·	·
CCN(CC)S(=O)(=O)c1ccc(Oc2ccc(S(=O)(=O)N(CC)CC)cc2)cc1	–	–	–	78	–	–	68	27	26
CCOc1ccc(C2/C(=C(/O)c3ccc(OC)cc3)C(=O)C(=O)N2c2cc(C)on2)cc1OC (stereo not given)	–	–	–	–	–	–	·	·	·
CC1CCN(S(=O)(=O)c2ccc3c(c2)oc(=O)n3CC(=O)NCc2ccc3c(c2)OCO3)CC1	–	–	–	44	–	–	–	–	17
CCCCCCCc1ccc(-c2ccc(O)cc2)nc1	–	–	–	54	–	–	62	–	–
O=C(Nc1ccc(-c2nc3ccccc3[nH]2)cc1)C1CCCO1 (stereo not given)	–	–	–	68	–	73	–	–	–
O=C(Nc1cccc(O)c1)C(=O)Nc1ccccn1	37	–	–	71	–	71	51	–	–
O=S(=O)(c1ccc2c(c1)OCCO2)N1CCC(c2nc3ccccc3s2)CC1	–	–	–	53	–	–	44	–	–
Cc1ccc(NC(=O)COc2ccc(-c3nnco3)cc2)cc1S(=O)(=O)N1CCOCC1	–	–	–	–	–	–	·	·	·
CCCCCCCCn1c2c(c(=N)c3ccccc31)CCC2	–	–	·	85	–	–	88	30	31
COc1ccccc1OC(C)C(=O)N1CCc2ccccc21 (stereo not given)	·	·	·	·	·	–	·	·	·
